In ChEMBL document CHEMBL1806376, “Synthesis and biological properties of macrolactam analogs of the natural product macrolide (-)-A26771B” (2011) one finds MIC data, which are given here for 8 compounds.

≈ marks a conversion by molar mass, not a printed value.

Common to all, as to format: functional
One assay has as its system Enterococcus faecalis. Kind of assay: Antibacterial activity against Enterococcus faecalis ATCC 29212 by broth microdilution method. Put shortly:
(§1)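 MIC values determined by broth microdilution following the CLSI method.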

Another assay relates to Enterococcus faecium. Kind of assay: Antibacterial activity against Enterococcus faecium 1 by broth microdilution method. The note with it: Enterococcus faecium, 1; read-out: MIC. Put shortly:
as §1

Assay [1] deals with Haemophilus influenzae. In words: Antibacterial activity against Haemophilus influenzae ATCC 31517 by broth microdilution method. The gist of the method: as §1
A general note: In broth dilution the organism is exposed to a series of concentrations in liquid medium.

The subject of assay [2] is Haemophilus influenzae. In words: Antibacterial activity against efflux knock-out Haemophilus influenzae LS2 by broth microdilution method. Put shortly:
as §1

The test system of assay [3] is Staphylococcus aureus. Kind of assay: Antibacterial activity against Staphylococcus aureus ATCC 13709 by broth microdilution method. The gist of the method: as §1
The subject of assay [4] is Staphylococcus aureus. Kind of assay: Antibacterial activity against methicillin-resistant Staphylococcus aureus Sa2 by broth microdilution method. Put shortly:
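Broth microdilution run according to the CLSI method.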

In assay [5] the test system is Staphylococcus aureus. Kind of assay: Antibacterial activity against Staphylococcus aureus ATCC 25923 by broth microdilution method. The gist of the method: as §1
For assay [6], the system named is Staphylococcus aureus. In words: Antibacterial activity against Staphylococcus aureus ATCC 25923 by broth microdilution method in presence of 10% human serum. The gist of the method:
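MIC determined by broth microdilution per the CLSI method, with 10% human serum added to the medium.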

Assay [7] deals with Staphylococcus aureus. Kind of assay: Antibacterial activity against Staphylococcus aureus oxford by broth microdilution method. The gist of the method:
as §1

For assay [8], the system named is Streptococcus pneumoniae. Kind of assay: Antibacterial activity against Streptococcus pneumoniae ATCC 49619 by broth microdilution method. Put shortly: as §1
In assay [9] the test system is Streptococcus pneumoniae. In words: Antibacterial activity against Streptococcus pneumoniae Pen9 IV381-221 by broth microdilution method. The gist of the method: as §1
The subject of a further assay is Escherichia coli. In words: Antibacterial activity against Escherichia coli ATCC 25922 by broth microdilution method. Put shortly:
as §1

Another assay relates to Pseudomonas aeruginosa. In words: Antibacterial activity against Pseudomonas aeruginosa ATCC 27853 by broth dilution method. Put shortly: as §1
Setting [10] is: Enterococcus faecalis, ATCC 29212, read-out: MIC.
Where [11] appears, read: Haemophilus influenzae, ATCC 31517, read-out: MIC.
The mark [12] stands for this setting: Haemophilus influenzae, LS2, read-out: MIC.
[13] abbreviates: Staphylococcus aureus, ATCC 13709, read-out: MIC.
Setting [14] is: Staphylococcus aureus, Sa2, read-out: MIC.
Where [15] appears, read: Staphylococcus aureus, ATCC 25923, read-out: MIC.
The mark [16] stands for this setting: Staphylococcus aureus, oxford, read-out: MIC.
Where [17] appears, read: Streptococcus pneumoniae, ATCC 49619, read-out: MIC.
[18] abbreviates: Streptococcus pneumoniae, Pen9 IV381-221, read-out: MIC.

On to `COC1CCCCCCCCC[C@@H](C)NC(=O)/C=C/C1=O` (single isomer, unassigned; diastereomer 2), for which the MIC in the assay with Enterococcus faecalis (setting [10]) amounted to 2 µg/mL (≈ 6.77 µM); with Enterococcus faecium it was 0.5 µg/mL (≈ 1.69 µM); against Haemophilus influenzae [1], 2 µg/mL (≈ 6.77 µM); against Haemophilus influenzae [2] it was 0.25 µg/mL (≈ 0.846 µM); in the assay on Staphylococcus aureus [3], 0.5 µg/mL (≈ 1.69 µM); against Staphylococcus aureus [4], 0.5 µg/mL (≈ 1.69 µM). Moreover, the MIC against Staphylococcus aureus [5] turned out to be 1 µg/mL (≈ 3.38 µM); in the assay on Staphylococcus aureus [6] it was 8 µg/mL; in the assay with Staphylococcus aureus [7] it was 0.5 µg/mL (≈ 1.69 µM); in the assay with Streptococcus pneumoniae [8], 2 µg/mL (≈ 6.77 µM); against Streptococcus pneumoniae [9], 8 µg/mL (≈ 27.1 µM).
Regarding `C[C@@H]1CCCCCCCCC[C@H](O)C(=O)/C=C/C(=O)O1`, the MIC was over 32 µg/mL in the assay with Escherichia coli; 2 µg/mL (≈ 7.08 µM) in the assay on Enterococcus faecalis (setting [10]); 8 µg/mL (≈ 28.3 µM) in the assay with Enterococcus faecium; 16 µg/mL (≈ 56.7 µM) in the assay with Haemophilus influenzae [1] (setting [11]); 1 µg/mL (≈ 3.54 µM) in the assay with Haemophilus influenzae [2] (setting [12]); over 32 µg/mL in the assay with Pseudomonas aeruginosa. The MIC in the assay on Staphylococcus aureus [3] (setting [13]) is 1 µg/mL (≈ 3.54 µM); with Staphylococcus aureus [4] (setting [14]), 2 µg/mL (≈ 7.08 µM); with Staphylococcus aureus [5] (setting [15]), 2 µg/mL (≈ 7.08 µM); with Staphylococcus aureus [6] (setting [15]), 32 µg/mL; in the assay with Staphylococcus aureus [7] (setting [16]) it was 1 µg/mL (≈ 3.54 µM); with Streptococcus pneumoniae [8] (setting [17]), 2 µg/mL (≈ 7.08 µM). In addition, the MIC in the assay with Streptococcus pneumoniae [9] (setting [18]) turned out to be 2 µg/mL (≈ 7.08 µM).
For the compound `CO[C@H]1CCCCCCCCC[C@@H](C)OC(=O)C2CC2C1=O` (mixture of isomers), the MIC against Escherichia coli, in the assay on Enterococcus faecalis (setting [10]), in the assay with Enterococcus faecium, in the assay with Haemophilus influenzae [1] (setting [11]), in the assay on Haemophilus influenzae [2] (setting [12]) and in the assay on Pseudomonas aeruginosa was over 64 µg/mL throughout. Moreover, the MIC in the assay on Staphylococcus aureus [3] (setting [13]), in the assay on Staphylococcus aureus [4] (setting [14]), in the assay with Staphylococcus aureus [5] (setting [15]), in the assay with Staphylococcus aureus [6] (setting [15]), in the assay with Staphylococcus aureus [7] (setting [16]) and with Streptococcus pneumoniae [8] (setting [17]) was over 64 µg/mL each time. In addition, the MIC in the assay with Streptococcus pneumoniae [9] (setting [18]) is over 64 µg/mL.
Consider `CC(=O)O[C@H]1CCCCCCCCC[C@@H](C)OC(=O)/C=C/C1=O`, for which the MIC in the assay on Escherichia coli is over 64 µg/mL; in the assay on Enterococcus faecalis (setting [10]), 4 µg/mL (≈ 12.3 µM); with Enterococcus faecium, 2 µg/mL (≈ 6.16 µM); with Haemophilus influenzae [1] (setting [11]) it was 32 µg/mL (≈ 98.6 µM); in the assay with Haemophilus influenzae [2] (setting [12]), 4 µg/mL (≈ 12.3 µM); in the assay with Pseudomonas aeruginosa it was over 64 µg/mL. Moreover, the MIC in the assay with Staphylococcus aureus [3] (setting [13]) worked out at 0.5 µg/mL (≈ 1.54 µM); with Staphylococcus aureus [4] (setting [14]) it was 0.5 µg/mL (≈ 1.54 µM); in the assay with Staphylococcus aureus [5] (setting [15]), 1 µg/mL (≈ 3.08 µM); in the assay with Staphylococcus aureus [6] (setting [15]) it was 16 µg/mL; with Staphylococcus aureus [7] (setting [16]), 1 µg/mL (≈ 3.08 µM); with Streptococcus pneumoniae [8] (setting [17]), 2 µg/mL (≈ 6.16 µM). Further, the MIC in the assay with Streptococcus pneumoniae [9] (setting [18]) stood at 4 µg/mL (≈ 12.3 µM).
With `CO[C@H]1CCCCCCCCC[C@@H](C)OC(=O)/C=C/C1=O`, the MIC in the assay on Escherichia coli was over 64 µg/mL; in the assay with Enterococcus faecalis (setting [10]), 2 µg/mL (≈ 6.75 µM); with Enterococcus faecium, 2 µg/mL (≈ 6.75 µM); with Haemophilus influenzae [1] (setting [11]), 32 µg/mL (≈ 108 µM); in the assay on Haemophilus influenzae [2] (setting [12]), 4 µg/mL (≈ 13.5 µM); with Pseudomonas aeruginosa, over 64 µg/mL. In addition, the MIC in the assay on Staphylococcus aureus [3] (setting [13]) stood at 1 µg/mL (≈ 3.37 µM); with Staphylococcus aureus [4] (setting [14]), 0.5 µg/mL (≈ 1.69 µM); in the assay on Staphylococcus aureus [5] (setting [15]), 1 µg/mL (≈ 3.37 µM); in the assay on Staphylococcus aureus [6] (setting [15]) it was 16 µg/mL; in the assay on Staphylococcus aureus [7] (setting [16]) it was 1 µg/mL (≈ 3.37 µM); with Streptococcus pneumoniae [8] (setting [17]) it was 2 µg/mL (≈ 6.75 µM). Further, the MIC in the assay on Streptococcus pneumoniae [9] (setting [18]) is 2 µg/mL (≈ 6.75 µM).
As for `C[C@@H]1CCCCCCCCC[C@H](O)C(=O)CC(SCC(F)(F)F)C(=O)O1` (stereo partly specified), the MIC with Escherichia coli was over 64 µg/mL; with Enterococcus faecalis (setting [10]), 4 µg/mL (≈ 10 µM); in the assay on Enterococcus faecium it was 4 µg/mL (≈ 10 µM); in the assay on Haemophilus influenzae [1] (setting [11]), 32 µg/mL (≈ 80.3 µM); in the assay with Haemophilus influenzae [2] (setting [12]), 2 µg/mL (≈ 5.02 µM); with Pseudomonas aeruginosa it was over 64 µg/mL. For the same compound, the MIC was 1 µg/mL (≈ 2.51 µM) in the assay with Staphylococcus aureus [3] (setting [13]); 1 µg/mL (≈ 2.51 µM) with Staphylococcus aureus [4] (setting [14]); 1 µg/mL (≈ 2.51 µM) in the assay with Staphylococcus aureus [5] (setting [15]); 32 µg/mL in the assay on Staphylococcus aureus [6] (setting [15]); 1 µg/mL (≈ 2.51 µM) with Staphylococcus aureus [7] (setting [16]); 4 µg/mL (≈ 10 µM) with Streptococcus pneumoniae [8] (setting [17]). Besides, in the assay on Streptococcus pneumoniae [9] (setting [18]), the MIC is 4 µg/mL (≈ 10 µM).
Take `CO[C@H]1CCCCCCCCC[C@@H](C)OC(=O)C2OC2C1=O` (single isomer, unassigned; diastereomer 1): the MIC against Enterococcus faecalis is 64 µg/mL (≈ 205 µM); with Enterococcus faecium, 32 µg/mL (≈ 102 µM); in the assay on Haemophilus influenzae [1] (setting [11]) it was over 64 µg/mL; in the assay with Haemophilus influenzae [2] (setting [12]), over 64 µg/mL; against Pseudomonas aeruginosa it was over 64 µg/mL; with Staphylococcus aureus [3] (setting [13]), 32 µg/mL (≈ 102 µM). The MIC is over 64 µg/mL in the assay with Staphylococcus aureus [4] (setting [14]); 64 µg/mL (≈ 205 µM) in the assay with Staphylococcus aureus [5] (setting [15]); over 64 µg/mL with Staphylococcus aureus [6] (setting [15]); 64 µg/mL (≈ 205 µM) in the assay with Staphylococcus aureus [7] (setting [16]); 64 µg/mL (≈ 205 µM) with Streptococcus pneumoniae [8] (setting [17]); 64 µg/mL (≈ 205 µM) in the assay on Streptococcus pneumoniae [9] (setting [18]).
Turning to `C[C@@H]1CCCCCCCCC[C@H](OC(=O)CCC(=O)O)C(=O)/C=C/C(=O)O1`, the MIC with Escherichia coli is over 32 µg/mL; in the assay with Enterococcus faecalis (setting [10]), 16 µg/mL (≈ 41.8 µM); in the assay with Enterococcus faecium, 4 µg/mL (≈ 10.5 µM); in the assay on Haemophilus influenzae [1] (setting [11]), over 32 µg/mL; in the assay on Haemophilus influenzae [2] (setting [12]), 16 µg/mL (≈ 41.8 µM); against Pseudomonas aeruginosa it was over 32 µg/mL. Further, the MIC is 2 µg/mL (≈ 5.23 µM) in the assay with Staphylococcus aureus [3] (setting [13]); 2 µg/mL (≈ 5.23 µM) in the assay with Staphylococcus aureus [4] (setting [14]); 4 µg/mL (≈ 10.5 µM) in the assay with Staphylococcus aureus [5] (setting [15]); over 32 µg/mL in the assay with Staphylococcus aureus [6] (setting [15]); 2 µg/mL (≈ 5.23 µM) in the assay on Staphylococcus aureus [7] (setting [16]); 16 µg/mL (≈ 41.8 µM) in the assay on Streptococcus pneumoniae [8] (setting [17]). Besides, the MIC in the assay with Streptococcus pneumoniae [9] (setting [18]) worked out at 8 µg/mL (≈ 20.9 µM).
